Results from ChEMBL document CHEMBL1135827, “Enhancement of nucleoside cytotoxicity through nucleotide prodrugs” (J Med Chem, 2002).

T1: DNA polymerase alpha catalytic subunit (Homo sapiens, UniProt P09884)
T1 sequence (P09884 whole entry): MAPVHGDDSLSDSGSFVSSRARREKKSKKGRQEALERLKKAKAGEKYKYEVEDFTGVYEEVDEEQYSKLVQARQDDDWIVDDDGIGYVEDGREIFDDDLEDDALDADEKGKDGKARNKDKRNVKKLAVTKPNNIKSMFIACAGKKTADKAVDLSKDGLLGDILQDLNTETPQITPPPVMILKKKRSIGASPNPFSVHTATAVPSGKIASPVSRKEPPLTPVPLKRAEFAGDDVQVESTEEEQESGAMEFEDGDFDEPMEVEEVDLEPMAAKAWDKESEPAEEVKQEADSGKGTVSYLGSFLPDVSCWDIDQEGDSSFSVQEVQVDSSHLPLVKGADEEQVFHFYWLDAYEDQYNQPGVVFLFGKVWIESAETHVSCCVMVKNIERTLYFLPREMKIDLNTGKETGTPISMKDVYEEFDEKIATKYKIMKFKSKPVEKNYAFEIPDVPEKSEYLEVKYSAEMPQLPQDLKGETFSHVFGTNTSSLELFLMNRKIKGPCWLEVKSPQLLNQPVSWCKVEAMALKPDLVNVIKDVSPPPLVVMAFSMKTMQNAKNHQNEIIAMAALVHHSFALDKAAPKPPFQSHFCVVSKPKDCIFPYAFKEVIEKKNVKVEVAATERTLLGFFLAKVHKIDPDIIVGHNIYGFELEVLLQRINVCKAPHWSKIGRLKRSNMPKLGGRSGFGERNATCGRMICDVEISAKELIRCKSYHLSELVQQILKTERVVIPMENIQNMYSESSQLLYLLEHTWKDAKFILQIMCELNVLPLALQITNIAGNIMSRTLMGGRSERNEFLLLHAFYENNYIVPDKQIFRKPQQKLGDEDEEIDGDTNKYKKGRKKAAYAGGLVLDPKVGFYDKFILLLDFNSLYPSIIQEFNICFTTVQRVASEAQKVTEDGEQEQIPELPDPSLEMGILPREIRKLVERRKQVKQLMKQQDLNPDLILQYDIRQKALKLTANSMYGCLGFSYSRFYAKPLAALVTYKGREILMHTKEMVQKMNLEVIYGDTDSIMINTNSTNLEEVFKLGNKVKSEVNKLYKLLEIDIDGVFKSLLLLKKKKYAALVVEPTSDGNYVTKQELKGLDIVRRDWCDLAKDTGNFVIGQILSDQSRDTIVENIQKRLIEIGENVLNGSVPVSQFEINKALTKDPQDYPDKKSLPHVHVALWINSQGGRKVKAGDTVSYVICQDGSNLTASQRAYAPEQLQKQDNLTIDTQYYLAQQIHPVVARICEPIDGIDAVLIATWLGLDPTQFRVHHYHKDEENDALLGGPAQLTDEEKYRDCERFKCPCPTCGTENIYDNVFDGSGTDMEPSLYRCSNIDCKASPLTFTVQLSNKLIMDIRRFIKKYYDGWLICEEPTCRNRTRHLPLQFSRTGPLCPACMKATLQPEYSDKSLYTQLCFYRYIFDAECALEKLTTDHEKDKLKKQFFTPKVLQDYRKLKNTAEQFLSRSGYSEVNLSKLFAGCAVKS


Assays:
[1] = system: CCRF-CEM; experiment: Percent control of RNA synthesis in CEM cells; type: functional, Homo sapiens
In short: (§1)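 CEM cells (RPMI 1640, 10% FBS) incubated with 29 μM or 35 μM compound (± 10 μM dCF). [3H]thymidine, [3H]uridine or [3H]leucine added 30 min after drug; samples at 1, 2 and 4 h after label. Acid-precipitable radioactivity measured; RNA taken as total acid-precipitable minus alkali-stable/acid-precipitable (DNA) fraction. Expressed as percent of control; repeated twice.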

[2] = system: CCRF-CEM; experiment: Percent control of DNA synthesis in CEM cells; type: functional, Homo sapiens; in short: as §1
[3] = target: T1, DNA polymerase alpha catalytic subunit; experiment: Ability to inhibit the incorporation of dATP into DNA by DNA polymerase alpha
In short: (§2)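 DNA polymerase α purified 52-fold from CEM cells (specific activity 120 nmol/mg/hr). 50 μL reactions: 50 mM Tris pH 8.0, 1 mg/mL BSA, 10 mM MgCl2, 1 mM DTT, 100 μg/mL activated DNA, 100 μM each dTTP and dCTP, 10 μM [3H]dGTP, dATP 0–100 μM. 1 h at 37 °C; TCA/ethanol-washed glass-fiber filters counted. Ki from slopes of Lineweaver–Burk lines vs inhibitor, three inhibitor concentrations.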

[4] = system: CCRF-CEM; experiment: Percent control of protein synthesis in CEM cells; type: functional, Homo sapiens; in short: as §1
[5] = substrate: Nc1ncnc2c1ncn2[C@H]1C[C@H](O)[C@@H](COP(=O)(O)OP(=O)(O)OP(=O)(O)O)O1; experiment: Km value with DNA polymerase alpha; type: functional; in short: as §2

Row | Ki [3] [µM] | Molecule | Control [1] [%] | Control [2] [%] | Control [4] [%] | Km [5] [µM]
1 | 156 | CC(C)(C)C(=O)OCOP(=O)(OCOC(=O)C(C)(C)C)OC[C@H]1O[C@@H](n2nnc3c(N)ncnc32)C[C@H]1O | 3 | 11 | 95 | 
2 |  | CC(C)(C)C(=O)OCOP(=O)(OCOC(=O)C(C)(C)C)OC[C@H]1O[C@@H](n2c(Br)nc3c(N)ncnc32)C[C@@H]1O | 14 | 53 | 94 | 
3 |  | CC(C)(C)C(=O)OCOP(=O)(OCOC(=O)C(C)(C)C)OC[C@H]1O[C@@H](n2nnc3c(N)ncnc32)C[C@H]1O.OC[C@H]1O[C@@H](n2cnc3c2NC=NC[C@H]3O)C[C@@H]1O | 3 | 11 | 98 | 
4 |  | DNA polymerase alpha catalytic subunit (Homo sapiens), P09884 (protein) MAPVHGDDSLSDSGSFVSSRARREKKSKKGRQEALERLKKAKAGEKYKYEVEDFTGVYEEVDEEQYSKLVQARQDDDWIVDDDGIGYVEDGREIFDDDLEDDALDADEKGKDGKARNKDKRNVKKLAVTKPNNIKSMFIACAGKKTADKAVDLSKDGLLGDILQDLNTETPQITPPPVMILKKKRSIGASPNPFSVHTATAVPSGKIASPVSRKEPPLTPVPLKRAEFAGDDVQVESTEEEQESGAMEFEDGDFDEPMEVEEVDLEPMAAKAWDKESEPAEEVKQEADSGKGTVSYLGSFLPDVSCWDIDQEGDSSFSVQEVQVDSSHLPLVKGADEEQVFHFYWLDAYEDQYNQPGVVFLFGKVWIESAETHVSCCVMVKNIERTLYFLPREMKIDLNTGKETGTPISMKDVYEEFDEKIATKYKIMKFKSKPVEKNYAFEIPDVPEKSEYLEVKYSAEMPQLPQDLKGETFSHVFGTNTSSLELFLMNRKIKGPCWLEVKSPQLLNQPVSWCKVEAMALKPDLVNVIKDVSPPPLVVMAFSMKTMQNAKNHQNEIIAMAALVHHSFALDKAAPKPPFQSHFCVVSKPKDCIFPYAFKEVIEKKNVKVEVAATERTLLGFFLAKVHKIDPDIIVGHNIYGFELEVLLQRINVCKAPHWSKIGRLKRSNMPKLGGRSGFGERNATCGRMICDVEISAKELIRCKSYHLSELVQQILKTERVVIPMENIQNMYSESSQLLYLLEHTWKDAKFILQIMCELNVLPLALQITNIAGNIMSRTLMGGRSERNEFLLLHAFYENNYIVPDKQIFRKPQQKLGDEDEEIDGDTNKYKKGRKKAAYAGGLVLDPKVGFYDKFILLLDFNSLYPSIIQEFNICFTTVQRVASEAQKVTEDGEQEQIPELPDPSLEMGILPREIRKLVERRKQVKQLMKQQDLNPDLILQYDIRQKALKLTANSMYGCLGFSYSRFYAKPLAALVTYKGREILMHTKEMVQKMNLEVIYGDTDSIMINTNSTNLEEVFKLGNKVKSEVNKLYKLLEIDIDGVFKSLLLLKKKKYAALVVEPTSDGNYVTKQELKGLDIVRRDWCDLAKDTGNFVIGQILSDQSRDTIVENIQKRLIEIGENVLNGSVPVSQFEINKALTKDPQDYPDKKSLPHVHVALWINSQGGRKVKAGDTVSYVICQDGSNLTASQRAYAPEQLQKQDNLTIDTQYYLAQQIHPVVARICEPIDGIDAVLIATWLGLDPTQFRVHHYHKDEENDALLGGPAQLTDEEKYRDCERFKCPCPTCGTENIYDNVFDGSGTDMEPSLYRCSNIDCKASPLTFTVQLSNKLIMDIRRFIKKYYDGWLICEEPTCRNRTRHLPLQFSRTGPLCPACMKATLQPEYSDKSLYTQLCFYRYIFDAECALEKLTTDHEKDKLKKQFFTPKVLQDYRKLKNTAEQFLSRSGYSEVNLSKLFAGCAVKS |  |  |  | 4
